Data as given in ChEMBL document CHEMBL3868584, “Cerasoidine, a Bis-aporphine Alkaloid Isolated from Polyalthia cerasoides during Screening for Wnt Signal Inhibitors” (J Nat Prod, 2016).
Active and inactive are the calls of the source. No cut-off for these calls is given here.

Tests used:
[1] = Inhibition of Wnt signalling in human STF/293 cells assessed as suppression of TCF/beta-catenin-mediated transcriptional activity after 24 hrs by superTOPflash reporter gene assay; format: cell-based; conditions: STF/293, 24 h
[2] = Cytotoxicity against human STF/293 cells assessed as reduction in cell viability at 2 to 10 uM after 24 hrs by fluorescein diacetate based assay; format: toxicity; conditions: hek293, 24 h
[3] = Inhibition of Wnt signalling in human SW480 cells assessed as decrease in beta-catenin level in nucleus at 20 to 60 uM after 24 hrs by Western blot analysis; format: cell-based
Summary of the method: (§1)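 SW480 colon cancer cells were treated, then whole, cytoplasmic and nuclear lysates were prepared. These were immunoblotted with anti-β-catenin and anti-c-myc antibodies. β-Actin served as the cytoplasmic fraction control and histone H1 as the nuclear fraction control.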

[4] = Cytotoxicity against human STF/293 cells assessed as reduction in cell viability at 10 to 40 uM after 24 hrs by fluorescein diacetate based assay; format: toxicity; conditions: hek293, 24 h
[5] = Inhibition of Wnt signalling in human SW480 cells assessed as decrease in c-myc level after 24 hrs by Western blot analysis; format: cell-based; summary of the method: as §1
[6] = Inhibition of Wnt signalling in human STF/293 cells assessed as decrease in beta-catenin levels after 24 hrs by Western blot analysis; format: cell-based
Summary of the method: (§2)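 STF/293 cells were exposed to the test agent and lysed. Lysates were immunoblotted for β-catenin, c-myc and PPARδ, with β-actin as the protein loading control.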

[7] = Cytotoxicity against human STF/293 cells assessed as reduction in cell viability at 0.5 to 2 uM after 24 hrs by fluorescein diacetate based assay; format: toxicity; conditions: hek293, 24 h
[8] = Inhibition of Wnt signalling in human STF/293 cells assessed as decrease in c-myc levels after 24 hrs by Western blot analysis; format: cell-based; summary of the method: as §2
[9] = Inhibition of Wnt signalling in human STF/293 cells assessed as decrease in PPARdelta levels after 24 hrs by Western blot analysis; format: cell-based; summary of the method: as §2

Row | SMILES | IC50 [1] | Activity [2] | Activity [7] | other results
1 | COc1ccc2c(c1)C(=O)c1nccc3cc4c(c-2c13)OCO4 [ATHEROSPERMIDINE] | 7.1 µM | Non-Toxic | – | –
2 | COc1ccc2c(c1)c(-c1c3c4c(cc5c(c4c4ccc(OC)cc14)OCO5)CCN3)c1c3c(cc4c(c32)OCO4)CCN1 [BIDEBILINE E] | 20.2 µM | – | – | inhibition [3]: Active; Activity [4]: Non-Toxic; inhibition [5]: Dose-dependent effect
3 | O=C1c2ccccc2-c2c3c(cc4ccnc1c24)OCO3 [LIRIODENINE] | 0.6 µM | – | Non-Toxic | inhibition [6]: Dose-dependent effect; inhibition [8]: Dose-dependent effect; inhibition [9]: Dose-dependent effect
4 | COc1cc2c(cc1OC)-c1cc3ccc(OC)c(OC)c3c(=O)n1CC2 | 0.6 µM | – | Non-Toxic | –
5 | COc1cc2c(cc1O)CCn1c-2cc2ccc(O)c(OC)c2c1=O | 8.7 µM | Non-Toxic | – | –
